The source made the active and inactive calls. No cut-off for these calls is given here.
Key:
[1] = Antitumor activity against mouse advanced Lewis lung carcinoma allografted in ip dosed BDF1 mouse assessed as increase in host lifespan administered as single dose on day 6 or 7 post-tumor implantation; assay type: functional
Procedure, shortened: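 Advanced Lewis lung model: about 40 mg fragments implanted sc by trocar into BDF1 mice, and mice with tumors of about 400 mg (day 6-7) selected. Tumor weight from calipers, w = ab²/2. Agent given as one ip dose in distilled water or physiological saline. Nontumor-bearing mice received matching doses as toxicity controls.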

Mus musculus [2] = test: Antitumor activity against mouse advanced Lewis lung carcinoma allografted in ip dosed BDF1 mouse assessed as complete regression of established tumor administered as single dose on day 6 or 7 post-tumor implantation; assay type: functional, organism-based
Procedure, shortened: (§1)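 BDF1 mice (C57Blk/6 × DBA/2) implanted sc by trocar with Lewis lung tumor fragments of about 40 mg, taken only from bacteriologically sterile donor tumors. Mice bearing tumors of about 400 mg (day 6-7) were selected. Each received a single ip dose on day 7, at or below the LD10 in normal mice. Groups were of 10 mice. Tumor weight was taken from calipers as w = ab²/2, measured at least twice weekly. Matched non-tumor mice served as toxicity controls.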

Mus musculus [3] = test: Antitumor activity against mouse advanced Lewis lung carcinoma allografted in BDF1 mouse assessed as complete regression of established tumor at 32 mg/kg, ip administered as single dose on 7th day post-tumor implantation; assay type: functional, organism-based; design: dose 32 mg/kg
Procedure, shortened: (§2)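 BDF1 mice (C57Blk/6 × DBA/2) implanted sc by trocar with about 40 mg Lewis lung tumor fragments from bacteriologically sterile donors. Advanced-disease groups held tumors of about 400 mg by day 6-7, sized by caliper (w = ab²/2). Single ip injection on day 7, in water or saline vehicle, at or below the LD10 in normal mice. Tumors measured at least twice weekly.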

Mus musculus [4] = test: Antitumor activity against mouse advanced Lewis lung carcinoma allografted in BDF1 mouse assessed as disease cure at 32 mg/kg, ip administered as single dose on 7th day post-tumor implantation measured for 80 days post-drug treatment; assay type: functional, organism-based; design: dose 32 mg/kg; procedure, shortened: as §1
Mus musculus [5] = test: Antitumor activity against mouse advanced Lewis lung carcinoma allografted in ip dosed BDF1 mouse assessed as disease cure administered as single dose on day 6 or 7 post-tumor implantation; assay type: functional, organism-based; procedure, shortened: as §1
[6] = Antitumor activity against mouse advanced Lewis lung carcinoma allografted in BDF1 mouse assessed as increase in host life span at 45 mg/kg, ip administered as single dose on 7th day post-tumor implantation; assay type: functional; conditions: route intraperitoneal; procedure, shortened: as §2
L1210 = test: Antitumor activity against mouse L1210 cells allografted in ip dosed mouse assessed as disease cure administered as single dose; assay type: functional, organism-based
Mus musculus [7] = test: (§3) Antitumor activity against mouse early Lewis lung carcinoma allografted in ip dosed BDF1 mouse assessed as disease cure administered as single dose on 1 or 2 days post-tumor implantation measured for 80 days post-drug treatment; assay type: functional
Procedure, shortened: (§4)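 BDF1 mice implanted sc by trocar with ~40 mg Lewis lung fragments from sterile donor tumors. A single ip dose was given on day 1 or 2 after implant, in water or saline vehicle. Cures were scored in animals observed for at least 80 days after treatment. Drug-toxicity controls were matched non-tumor-bearing mice monitored for body weight and deaths.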

Mus musculus [8] = test: Antitumor activity against mouse early Lewis lung carcinoma allografted in ip dosed BDF1 mouse administered as single dose on 1 or 2 days post-tumor implantation measured for 80 days post-drug treatment; assay type: functional, organism-based; procedure, shortened: as §4
[9] = Antitumor activity against mouse advanced Lewis lung carcinoma allografted in BDF1 mouse assessed as increase in host life span at 21 mg/kg, ip administered as single dose on 7th day post-tumor implantation; assay type: functional; conditions: route intraperitoneal; procedure, shortened: as §2
[10] = Antitumor activity against mouse advanced Lewis lung carcinoma allografted in BDF1 mouse assessed as increase in host life span at 32 mg/kg, ip administered as single dose on 7th day post-tumor implantation; assay type: functional; conditions: route intraperitoneal; procedure, shortened: as §2
Mus musculus [11] = test: Antitumor activity against mouse advanced Lewis lung carcinoma allografted in BDF1 mouse assessed as disease cure at 21 mg/kg, ip administered as single dose on 7th day post-tumor implantation measured for 80 days post-drug treatment; assay type: functional, organism-based; design: dose 21 mg/kg; procedure, shortened: as §1
[12] = Antitumor activity against mouse early Lewis lung carcinoma allografted in BDF1 mouse assessed as time delay in tumor growth at 38 mg/kg, ip administered as single dose on 1 or 2 days post-tumor implantation; assay type: functional; conditions: route intraperitoneal
Procedure, shortened: (§5)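 BDF1 mice (C57Blk/6 × DBA/2) implanted sc by trocar with ~40 mg Lewis lung tumor fragments from bacteriologically sterile donors. A single ip dose was given on day 1 or 2, as a solution or suspension in water or saline with suspending agent, at ≤0.5 ml. Tumors were measured by caliper at least twice weekly, with weight = ab²/2. Delay was taken as the days for the tumor to reach 1 g.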

[13] = Antitumor activity against mouse early Lewis lung carcinoma allografted in BDF1 mouse assessed as time delay in tumor growth at 26 mg/kg, ip administered as single dose on 1 or 2 days post-tumor implantation; assay type: functional; conditions: route intraperitoneal; procedure, shortened: as §5
[14] = Ratio of ED50 for antitumor activity against mouse L1210 cells allografted in ip dosed mouse to LD10 for mouse
[15] = Antitumor activity against mouse early Lewis lung carcinoma allografted in BDF1 mouse assessed as increase in host life span at 26 mg/kg, ip administered as single dose on 1 or 2 days post-tumor implantation; assay type: functional; conditions: route intraperitoneal
Procedure, shortened: (§6)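 BDF1 mice (C57Blk/6 × DBA/2) implanted sc by trocar with ~40 mg Lewis lung tumor fragments from bacteriologically sterile donor tumors. Single ip dose on day 1 or 2, as a solution or suspension in water (CMC or gum acacia) or saline (HPC or Tween 80). Read-out is […]. Same-dose toxicity controls were run in nontumor-bearing mice.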

[16] = as §3; assay type: functional; procedure, shortened: as §4
[17] = Antitumor activity against mouse early Lewis lung carcinoma allografted in BDF1 mouse assessed as increase in host life span at 38 mg/kg, ip administered as single dose on 1 or 2 days post-tumor implantation; assay type: functional; conditions: route intraperitoneal; procedure, shortened: as §6
[18] = Antitumor activity against mouse advanced Lewis lung carcinoma allografted in BDF1 mouse assessed as increase in host life span at 36 mg/kg, ip administered as single dose on 7th day post-tumor implantation; assay type: functional; conditions: route intraperitoneal; procedure, shortened: as §2
Mus musculus [19] = test: Antitumor activity against mouse advanced Lewis lung carcinoma allografted in BDF1 mouse assessed as disease cure at 36 mg/kg, ip administered as single dose on 7th day post-tumor implantation measured for 80 days post-drug treatment; assay type: functional, organism-based; design: dose 36 mg/kg; procedure, shortened: as §1
[20] = Antitumor activity against mouse early Lewis lung carcinoma allografted in BDF1 mouse assessed as time delay in tumor growth at 30 mg/kg, ip administered as single dose on 1 or 2 days post-tumor implantation; assay type: functional; conditions: route intraperitoneal; procedure, shortened: as §5
[21] = Antitumor activity against mouse early Lewis lung carcinoma allografted in BDF1 mouse assessed as increase in host life span at 30 mg/kg, ip administered as single dose on 1 or 2 days post-tumor implantation; assay type: functional; conditions: route intraperitoneal; procedure, shortened: as §6
Mus musculus [22] = test: Antitumor activity against mouse advanced Lewis lung carcinoma allografted in BDF1 mouse assessed as disease cure at 30 mg/kg, ip administered as single dose on 7th day post-tumor implantation measured for 80 days post-drug treatment; assay type: functional, organism-based; design: dose 30 mg/kg; procedure, shortened: as §1
[23] = Antitumor activity against mouse early Lewis lung carcinoma allografted in BDF1 mouse assessed as increase in host life span at 13 mg/kg, ip administered as single dose on 1 or 2 days post-tumor implantation; assay type: functional; conditions: route intraperitoneal
Procedure, shortened: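 Early disease: BDF1 mice carrying sc trocar implants of about 40 mg Lewis lung fragments. One ip dose given on day 1 or 2 after implant, in distilled water or saline, at ≤0.5 ml. Endpoints were % increase in life-span of dying animals and delay in days for the primary tumor to reach 1 g. Untreated controls served as reference.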

[24] = Antitumor activity against mouse advanced Lewis lung carcinoma allografted in BDF1 mouse assessed as increase in host life span at 30 mg/kg, ip administered as single dose on 7th day post-tumor implantation; assay type: functional; conditions: route intraperitoneal; procedure, shortened: as §2
[25] = Antitumor activity against mouse early Lewis lung carcinoma allografted in BDF1 mouse assessed as time delay in tumor growth at 13 mg/kg, ip administered as single dose on 1 or 2 days post-tumor implantation; assay type: functional; conditions: route intraperitoneal
Procedure, shortened: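 Sc trocar implants of about 40 mg Lewis lung fragments in BDF1 mice. A single ip injection was given on day 1 or 2, in water or physiological saline, at ≤0.5 ml. Tumor size came from caliper length and width as w = ab²/2, measured at least twice weekly. Growth delay is the extra days taken to reach 1 g, compared with untreated controls.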

O=NN(CCCl)C(=O)N[C@H]1CC[C@@H](NC(=O)N(CCCl)N=O)CC1
ILS [1]: <25% | inhibition (Mus musculus [2]): inactive

C[C@H]1CC[C@@H](NC(=O)N(CCCl)N=O)CC1
ILS [1]: <25% | inhibition (Mus musculus [2]): inactive

O=NN(CCCl)C(=O)NCCCl [CARMUSTINE]
ILS [1]: <25% | inhibition (Mus musculus [3]): inactive | inhibition (Mus musculus [2]): inactive | Activity (Mus musculus [4]): inactive

O=NN(CCCl)C(=O)NC1CC2CCC1C2 (centres undefined)
Activity (Mus musculus [5]): inactive | ILS [1]: >25% | inhibition (Mus musculus [2]): inactive

O=NN(CCF)C(=O)N[C@H]1CC[C@H](NC(=O)N(CCCl)N=O)CC1
ILS [1]: <25% | inhibition (Mus musculus [2]): inactive

CC(=O)O[C@H]1CC[C@H](NC(=O)N(CCF)N=O)CC1
ILS [1]: <25% | inhibition (Mus musculus [2]): inactive

O=NN(CCCl)C(=O)N[C@@H]1CCC[C@H](C(=O)O)C1 (relative stereo)
ILS [1]: <25% | inhibition (Mus musculus [2]): inactive

O=NN(CCCl)C(=O)NC1C=CCCC1 (centres undefined)
ILS [1]: <25% | inhibition (Mus musculus [2]): inactive

O=NN(CCF)C(=O)N[C@H]1CC[C@H](C(=O)O)CC1
Activity (Mus musculus [5]): Active | ILS at 45 mg/kg [6]: 60%

CCCCCC(C)NC(=O)N(CCCl)N=O (centres undefined)
ILS [1]: <25% | Activity (L1210): inactive | inhibition (Mus musculus [2]): inactive | Activity (Mus musculus [7]): inactive | Activity (Mus musculus [8]): inactive

COC(=O)[C@H]1CC[C@H](NC(=O)N(CCCl)N=O)CC1
ILS at 21 mg/kg [9]: 113% | Activity (Mus musculus [5]): inactive | inhibition (Mus musculus [2]): Active | Activity (Mus musculus [4]): inactive | ILS at 32 mg/kg [10]: 86% | Activity (Mus musculus [11]): inactive

CC[C@H]1CC[C@H](NC(=O)N(CCF)N=O)CC1
ILS [1]: <25% | inhibition (Mus musculus [2]): inactive

O=NN(CCCl)C(=O)N[C@H]1CC[C@H](O)CC1
Time [12]: 10.2 days | Time [13]: 3.3 days | Ratio [14]: 0.4 | ILS at 26 mg/kg [15]: 84% | ILS [1]: <25% | inhibition (Mus musculus [2]): inactive | Activity [16]: 10% | ILS at 38 mg/kg [17]: 146%

CC(C)[C@H]1CC[C@H](NC(=O)N(CCF)N=O)CC1
ILS [1]: <25% | inhibition (Mus musculus [2]): inactive

C[C@H]1S(=O)(=O)C[C@H](NC(=O)N(CCCl)N=O)CS1(=O)=O
Ratio [14]: 0.4 | ILS [1]: <25% | inhibition (Mus musculus [2]): inactive | Activity (Mus musculus [7]): inactive | Activity (Mus musculus [8]): inactive

O=NN(CCCl)C(=O)NCCF
inhibition (Mus musculus [3]): inactive | Activity (Mus musculus [4]): inactive | ILS at 32 mg/kg [10]: 44%

O=NN(CCF)C(=O)N[C@H]1CC[C@@H](C(=O)O)CC1
ILS [1]: <25% | inhibition (Mus musculus [2]): inactive

C[C@H]1CCC[C@@H](NC(=O)N(CCCl)N=O)C1 (relative stereo)
ILS [1]: <25% | inhibition (Mus musculus [2]): inactive

C[C@H]1S(=O)(=O)C[C@@H](NC(=O)N(CCCl)N=O)CS1(=O)=O
Activity (Mus musculus [5]): inactive | Ratio [14]: 0.6 | ILS [1]: >25% | inhibition (Mus musculus [3]): inactive | inhibition (Mus musculus [2]): inactive | Activity (Mus musculus [7]): inactive | Activity (Mus musculus [4]): inactive | ILS at 32 mg/kg [10]: 10% | Activity (Mus musculus [8]): inactive

CO[C@H]1CC[C@@H](NC(=O)N(CCCl)N=O)CC1
Activity (Mus musculus [8]): inactive

O=NN(CCF)C(=O)NC1CCSCC1
Activity (Mus musculus [5]): inactive | ILS [1]: >25% | inhibition (Mus musculus [2]): inactive | ILS at 36 mg/kg [18]: 87% | Activity (Mus musculus [19]): inactive

O=NN(CCCl)C(=O)NC1CCCC1
ILS [1]: <25% | inhibition (Mus musculus [2]): inactive

O=NN(CCCl)C(=O)NC1CCS(=O)(=O)C1 (centres undefined)
ILS [1]: <25% | inhibition (Mus musculus [2]): inactive

O=NN(CCCl)C(=O)N[C@H]1CC[C@H](C(=O)O)CC1
Activity (Mus musculus [5]): Active | Time [20]: 20 days | ILS at 30 mg/kg [21]: 115% | Ratio [14]: 0.6 | Activity [16]: >50% | Activity (Mus musculus [22]): inactive | ILS at 13 mg/kg [23]: 33% | ILS at 30 mg/kg [24]: 67% | Time [25]: 7.6 days

Source: ChEMBL document CHEMBL3271979, “Inhibition of solid tumors by nitrosoureas. 1. Lewis lung carcinoma” (1977)
